Measured values of several laboratories.
Each line is one published result; the experiments were not run side by side.
Target: Phosphatidylinositol 4-phosphate 5-kinase type-1 gamma (PIP5K1C, Homo sapiens, UniProt O60331)

With `O=C(c1ccc(Nc2ncc(Cl)c(-c3ccc(Cl)s3)n2)cc1)N1CCC(N2CCCC2)CC1` the remaining binding was 72% (binding, competition with immobilised ligand; 1 µM).
For `FC(F)(F)Oc1cccc(-c2cnc3ccc(-c4ccncc4)nn23)c1`, the remaining binding was 47% (cell-free assay, competition with immobilised ligand; 5 µM).
For `C[C@@H]1CN(c2cc(-c3n[nH]c4ccc(OC5(C)CC5)cc34)ncn2)C[C@H](C)O1`, the remaining binding was 92% (cell-free assay, competition with immobilised ligand; 0.1 µM).
`O=C(NCC1CCOCC1)c1n[nH]cc1NC(=O)c1c(F)cccc1F` gave a remaining binding of 55% (binding, competition with immobilised ligand; 1 µM).
`COc1cccc(CNC(=O)c2nc3scc(COCc4ccc(C(=O)O)cc4)c3c(=O)[nH]2)c1` gave a remaining binding of 63.7% (cell-free assay, competition with immobilised ligand; 1 µM).
With `COc1cnc(Nc2cccc(S(N)(=O)=O)c2)nc1N1CCN(c2ccccc2)CC1` the remaining binding was 100% (binding, competition with immobilised ligand; 1 µM).
`COc1ncc2cc3ccccc3nc2c1C#N` has a remaining binding of 89% (cell-free assay, competition with immobilised ligand; 5 µM).
With `O=C(N[C@H]1CCCCC/C=C\C2C[C@@]2(C(=O)O)NC(=O)[C@@H]2C[C@@H](Oc3ccncc3)CN2C1=O)OC1CCCC1` (stereo partly drawn) the remaining binding was 100% (binding, competition with immobilised ligand; 1 µM).
The remaining binding of `C[C@@H]1CCN(c2nccc(-c3cnn4ncccc34)n2)C1` is reported as 99% (binding; 1 µM).
For `O=C(NCCCN1CCOCC1)c1ccc(Nc2nccc(-c3cc4ccccc4s3)n2)cc1`, the remaining binding was 2.3% (binding, competition with immobilised ligand; 1 µM).
`Cc1cnn2ncc(-c3ccnc(N(C)C)n3)c2c1` has a remaining binding of 100% (binding; 1 µM).
For `N#CC1(c2ccccn2)CCN(Cc2cc(C(=O)N3CCCC3)c(=O)n3ccccc23)CC1`, the remaining binding was 68% (cell-free assay, competition with immobilised ligand; 1 µM).
The remaining binding of `CN(CCCC(F)(F)F)c1nccc(-c2cnn3ncccc23)n1` is reported as 77% (binding; 1 µM).
The remaining binding of `Nc1ncc2c(n1)-c1c([nH]c3ccc(C#CC4CC4)cc13)CCCC2` is reported as 57% (binding, competition with immobilised ligand; 1 µM).
With `N[C@H]1CCN(c2nccc(-c3cnn4ncccc34)n2)C1` the remaining binding was 63% (binding; 1 µM).
With `O=C(NCCCN1CCOCC1)c1ccc(Nc2ncc(Cl)c(-c3ccc(Cl)s3)n2)cc1` the remaining binding was 59% (binding, competition with immobilised ligand; 1 µM).
With `O=C(O)c1cc(-c2ccc(C3CCNCC3)cc2)c2ccc(-c3ccc(C(F)(F)F)cc3)cc2c1` the remaining binding was 100% (cell-free assay, competition with immobilised ligand; 1 µM).
The remaining binding of `F[C@@H]1CCN(c2nccc(-c3cnn4ncccc34)n2)C1` is reported as 100% (binding; 1 µM).
